Assay results published in publication PMC5099097 (Antiviral research, 2016).

How the values were obtained:
[1] = system: HCMV T3429 (UL54 mutant); test: SEAP assay, recombinant GCV-resistant HCMV T3429 on MRC-5 cells; assay type: cell-based, human cytomegalovirus; settings: Supplemental Table 1 (values not available)
[2] = system: HCMV T3252 (UL97 mutant); test: SEAP assay, recombinant GCV-resistant HCMV T3252 on MRC-5 cells; assay type: cell-based, human cytomegalovirus; settings: Supplemental Table 1 (values not available)
[3] = system: HCMV TB40E; test: GCV and p5RD alone and combined, TB40E-Luc on MRC-5 cells; assay type: cell-based, human cytomegalovirus; settings: 3 μM GCV alone
[4] = system: HCMV TB40E; test: Luciferase assay: peptide reduction of HCMV TB40E-Luc infection of MRC-5 cells; assay type: cell-based, human cytomegalovirus; settings: peptide concentration >200 μM
[5] = system: HCMV TB40E; test: Luciferase assay: TB40E-Luc infection of MRC-5, HFF, ARPE-19 and HAEC cells; assay type: cell-based, human cytomegalovirus; settings: 200 μM peptide added 30 min prior to infection, ARPE-19, HAEC
Procedure, shortened: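 At 80–85% confluency, cells (MRC-5, HFF, ARPE-19 or HAEC) got 200 μM peptide in 10% FBS/PBS, or vehicle alone, 30 min before HCMV TB40E (luciferase, UL18 promoter) at ~35–50 pfu (~2500–3000 RLU). Inoculum was removed after 60 min at 37 °C. Cells were lysed after 3 days and luminescence read. Uninfected background was subtracted and values normalized to infected untreated cells. Three experiments, three replicates each.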

[6] = set-up: species or system BALB/c mice; settings: mouse, in vivo, iv
[7] = system: MCMV; settings: relative to p5; ref Dogra et al., 2015; Martin et al., 2013; Wall et al., 2011; cited from earlier work

**Q.** Which “susceptibility of T3429 to GCV” value [1] does the source give for `Nc1nc(O)c2ncn(COC(CO)CO)c2n1` [GCV, ganciclovir] here?
**A.** Its value is “resistant to high concentrations”.

**Q.** What about the “susceptibility of T3252 to GCV” value [2] of the same compound?
**A.** Its value is “resistant to high concentrations”.

**Q.** And the “reduction in HCMV infection” value [3]?
**A.** Its value is ~ 95%.

**Q.** Which results are given for GGGYSRAQRAQARQARQAQRARGARQ [p5R]?
**A.** reduction of HCMV infection [4]: ≥ 90%; reduction of HCMV infection in all cell types [5]: > 80%; time by which the majority of the peptide was excreted or degraded [6]: ≤ 4 h; time retained at high levels in the spleen, liver and kidneys post injection [6]: rapidly dehalogenated and/or excreted; blocks MCMV infection more efficiently than p5 (fold) [7]: 2 x
